Test results from ChEMBL document CHEMBL1131215, “Anhydrolide macrolides. 1. Synthesis and antibacterial activity of 2,3-anhydro-6-O-methyl 11,12-carbamate erythromycin A analogues” (1998).
In brackets after ≈: the same amount, converted by molar mass.

Tests used:
Assay type in all cases: functional
[1] = test system: Streptococcus pneumoniae; assay: In vitro antibacterial activity against 5649 strain of Streptococcus pneumoniae; settings: Streptococcus pneumoniae
How it was run: (§1)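 MIC determined by standard agar dilution; values in μg/mL.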

[2] = test system: Staphylococcus aureus; assay: In vitro antibacterial activity against 6538P strain of Staphylococcus aureus; how it was run: as §1
[3] = test system: Streptococcus pyogenes; assay: In vitro antibacterial activity against PIU 2548 strain of Streptococcus pyogenes; how it was run: as §1
[4] = test system: Streptococcus pneumoniae; assay: In vitro antibacterial activity against ATCC 6303 strain of Streptococcus pneumoniae; how it was run: as §1
[5] = test system: Haemophilus influenzae; assay: In vitro antibacterial activity against DILL strain of Haemophilus influenzae.; how it was run: as §1
[6] = test system: Staphylococcus aureus; assay: In vitro antibacterial activity against A5177 strain of Staphylococcus aureus; settings: Staphylococcus aureus; how it was run: as §1
[7] = Streptococcus pneumoniae, ATCC 6303

Row | SMILES | MIC [1] [µg/mL] | MIC ([2]; Staphylococcus aureus) [µg/mL] | MIC ([3]; Streptococcus pyogenes) [µg/mL] | MIC [4, 7] [µg/mL] | MIC [5] [µg/mL] | MIC [6] [µg/mL] | MIC [2] [µg/mL] | MIC [3] [µg/mL] | MIC [4] [µg/mL]
1 | CC[C@H]1OC(=O)/C(C)=C/[C@H](C)[C@@H](O[C@@H]2O[C@H](C)C[C@H](N(C)C)[C@H]2O)[C@@](C)(OC)C[C@@H](C)C(=O)[C@H](C)[C@H]2N(CCCN(C)c3ccccc3)C(=O)O[C@]12C | < 0.004 | 6.2 (≈ 8.33 µM) | 0.39 (≈ 0.524 µM) | < 0.004 | > 64 |  |  |  | 
2 | CC[C@H]1OC(=O)/C(C)=C/[C@H](C)[C@@H](O[C@@H]2O[C@H](C)C[C@H](N(C)C)[C@H]2O)[C@@](C)(OC)C[C@@H](C)C(=O)[C@H](C)[C@H]2N(CCc3ccc(N)cc3)C(=O)O[C@]12C | 2 (≈ 2.79 µM) | 1.56 (≈ 2.18 µM) | 0.2 (≈ 0.279 µM) | 0.5 (≈ 0.698 µM) | 32 (≈ 44.7 µM) | 0.78 (≈ 1.09 µM) |  |  | 
3 | CC[C@H]1OC(=O)/C(C)=C/[C@H](C)[C@@H](O[C@@H]2O[C@H](C)C[C@H](N(C)C)[C@H]2O)[C@@](C)(OC)C[C@@H](C)C(=O)[C@H](C)[C@H]2N(Cc3ccccc3)C(=O)O[C@]12C | 2 (≈ 2.91 µM) | 0.78 (≈ 1.14 µM) | 0.2 (≈ 0.291 µM) | 0.25 (≈ 0.364 µM) |  | 0.78 (≈ 1.14 µM) |  |  | 
4 | CCOCCCN1C(=O)O[C@]2(C)[C@@H](CC)OC(=O)/C(C)=C/[C@H](C)[C@@H](O[C@@H]3O[C@H](C)C[C@H](N(C)C)[C@H]3O)[C@@](C)(OC)C[C@@H](C)C(=O)[C@H](C)[C@@H]12 | 2 (≈ 2.93 µM) | 1.56 (≈ 2.28 µM) | 0.39 (≈ 0.571 µM) | 0.25 (≈ 0.366 µM) |  | 1.56 (≈ 2.28 µM) |  |  | 
5 | CC[C@H]1OC(=O)/C(C)=C/[C@H](C)[C@@H](O[C@@H]2O[C@H](C)C[C@H](N(C)C)[C@H]2O)[C@@](C)(OC)C[C@@H](C)C(=O)[C@H](C)[C@H]2N(CCCc3cnc4ccccc4c3)C(=O)O[C@]12C | 4 (≈ 5.22 µM) | 1.56 (≈ 2.04 µM) | 0.39 (≈ 0.509 µM) | 0.25 (≈ 0.326 µM) | 32 (≈ 41.8 µM) |  |  |  | 
6 | CC[C@H]1OC(=O)/C(C)=C/[C@H](C)[C@@H](O[C@@H]2O[C@H](C)C[C@H](N(C)C)[C@H]2O)[C@@](C)(OC)C[C@@H](C)C(=O)[C@H](C)[C@H]2N(C(C)C)C(=O)O[C@]12C | 2 (≈ 3.13 µM) | 12.5 (≈ 19.6 µM) | 1.56 (≈ 2.44 µM) | 2 (≈ 3.13 µM) |  | 12.5 (≈ 19.6 µM) |  |  | 
7 | CC[C@H]1OC(=O)/C(C)=C/[C@H](C)[C@@H](O[C@@H]2O[C@H](C)C[C@H](N(C)C)[C@H]2O)[C@@](C)(OC)C[C@@H](C)C(=O)[C@H](C)[C@H]2N(CCCOc3ccncc3)C(=O)O[C@]12C | 1 (≈ 1.37 µM) | 0.39 (≈ 0.533 µM) | 0.2 (≈ 0.273 µM) | 0.03 (≈ 0.041 µM) | 16 (≈ 21.9 µM) | 0.39 (≈ 0.533 µM) |  |  | 
8 | CC[C@H]1OC(=O)/C(C)=C/[C@H](C)[C@@H](O[C@@H]2O[C@H](C)C[C@H](N(C)C)[C@H]2O)[C@@](C)(OC)C[C@@H](C)C(=O)[C@H](C)[C@H]2N(CCc3ccc(O)cc3)C(=O)O[C@]12C | 0.5 (≈ 0.697 µM) | 0.78 (≈ 1.09 µM) | 0.39 (≈ 0.544 µM) | 0.125 (≈ 0.174 µM) | 16 (≈ 22.3 µM) | 0.78 (≈ 1.09 µM) |  |  | 
9 | C=COCCCN1C(=O)O[C@]2(C)[C@@H](CC)OC(=O)/C(C)=C/[C@H](C)[C@@H](O[C@@H]3O[C@H](C)C[C@H](N(C)C)[C@H]3O)[C@@](C)(OC)C[C@@H](C)C(=O)[C@H](C)[C@@H]12 | 2 (≈ 2.94 µM) | 3.1 (≈ 4.55 µM) | 0.39 (≈ 0.573 µM) | 0.5 (≈ 0.734 µM) | 64 (≈ 94 µM) | 3.1 (≈ 4.55 µM) |  |  | 
10 | CC[C@H]1OC(=O)/C(C)=C/[C@H](C)[C@@H](O[C@@H]2O[C@H](C)C[C@H](N(C)C)[C@H]2O)[C@@](C)(OC)C[C@@H](C)C(=O)[C@H](C)[C@H]2NC(=O)O[C@@]21C (stereo in doubt; 7) |  |  |  |  |  |  | 25 (≈ 41.9 µM) | 6.2 (≈ 10.4 µM) | 
11 | CC[C@H]1OC(=O)[C@H](C)[C@@H](O[C@H]2C[C@@](C)(OC)[C@@H](O)[C@H](C)O2)[C@H](C)[C@@H](O[C@@H]2O[C@H](C)C[C@H](N(C)C)[C@H]2O)[C@](C)(O)C[C@@H](C)C(=O)[C@H](C)[C@@H](O)[C@]1(C)O [ERYTHROMYCIN] | 8 (≈ 10.9 µM) | 0.2 (≈ 0.273 µM) | 3.1 (≈ 4.22 µM) |  | 4 (≈ 5.45 µM) | 3.1 (≈ 4.22 µM) |  |  | 0.06 (≈ 0.0818 µM)
